Assay outcomes: PubChem, several laboratories
TDP2 inh = TDP2 (human) inhibition, absorbance primary screen. AID 720702. inhibition, % at 12.8 µM. recombinant TDP2, T5PNP hydrolysis, p-nitrophenol absorbance 415 nm. O95551. hit rate 0.34% among 370,000;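 active means inhibition above the mean of all tested compounds plus 3 SD, set per campaign, cut at about 25% in these data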;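 further: 0% = DMSO with enzyme and 100% = buffer with substrate but no TDP2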
Target sequence (O95551 whole entry, looked up): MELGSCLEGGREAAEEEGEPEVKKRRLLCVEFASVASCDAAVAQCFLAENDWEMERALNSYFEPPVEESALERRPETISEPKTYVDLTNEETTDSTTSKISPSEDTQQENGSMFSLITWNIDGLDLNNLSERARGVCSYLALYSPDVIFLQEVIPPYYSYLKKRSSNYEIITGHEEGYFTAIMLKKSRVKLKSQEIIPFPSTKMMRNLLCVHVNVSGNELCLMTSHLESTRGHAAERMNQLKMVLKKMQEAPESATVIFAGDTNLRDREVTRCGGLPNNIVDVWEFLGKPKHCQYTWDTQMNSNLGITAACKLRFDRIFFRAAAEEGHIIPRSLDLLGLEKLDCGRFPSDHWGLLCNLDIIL
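System: recombinant human TDP2 / Amount: 120 nM TDP2 per well / Also added: 5 mM T5PNP chromogenic substrate / Doses: 12.8 µM single point, 1% DMSO / Incubation: 2 h at 37 °C / Detection: p-Nitrophenol epi absorbance / Evaluation: % inhibition relative to enzyme-containing and enzyme-free wells / Repeats: singlicate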
GSTO1 inh = counter-screen for RBBP9 inhibitors: inhibitors of human GSTO1 | P78417 | recombinant GSTO1, activity-based probe fluorescence polarization | inhibition, % at 5.96 µM | hit rate 1.1% among 300,000 | AID 1974;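 active means inhibition above the campaign mean inhibition plus 3 SD, cut at about 35% in these data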;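 further: 0% = GSTO1-1 with DMSO and 100% = wells lacking GSTO1-1 enzyme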
Target sequence (P78417 whole entry, looked up): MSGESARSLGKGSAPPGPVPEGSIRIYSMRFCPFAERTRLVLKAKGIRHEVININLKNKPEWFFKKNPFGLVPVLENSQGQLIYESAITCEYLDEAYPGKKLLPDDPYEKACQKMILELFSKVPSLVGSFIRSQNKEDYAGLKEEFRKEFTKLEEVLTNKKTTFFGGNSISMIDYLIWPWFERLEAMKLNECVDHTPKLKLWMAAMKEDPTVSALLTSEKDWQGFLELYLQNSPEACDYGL
Apaf1 inhib = blocks human Apaf-1 apoptosome activity. O14727. reconstituted apoptosome caspase-3 activity, DEVD-Rh110 fluorescence. inhibition, % at 20 µM. hit rate 0.71% among 330,000; active means inhibition of at least 40% at 20 µM;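 further: plate controls were DMSO wells for no effect and DEVD-CHO caspase inhibitor wells for full effect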
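Medium: Hepes buffer, pH 7.5 / System: biochemical Apaf-1 apoptosome reconstitution / Measured by: Rh110 fluorescence, excitation 480 nm, emission 540 nm / Times: compound with Apaf-1, dATP, procaspase-3 30 min, then 50 min reaction, room temperature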
PP1 counter = counter-screen for PP5 inhibitors: inhibitors of human PP1-alpha | inhibition, % at 6.7 µM | AID 2235 | purified PP1alpha, OMFP fluorescence | hit rate 0.9% among 320,000 | P62136;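 active means inhibition above the mean inhibition of all tested compounds plus 3 SD, computed separately for each screening campaign, cut at about 15% in these data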
PP5 inh = blocks human protein phosphatase 5 activity; P53041; purified PP5c, OMFP substrate fluorescence; inhibition, % at 6.7 µM; hit rate 0.18% among 320,000; AID 1987;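 active means inhibition above the campaign's mean inhibition across all tested compounds plus 3 SD, cut at about 9.5% in these data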;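 further: 0% = DMSO only and 100% = 100 µM cantharidin control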
GSTO1 confirm = GSTO1 (human) inhibition, confirmation; recombinant GSTO1, probe fluorescence polarization; shares compounds with GSTO1 inh; hit rate 54% among 2,400; inhibition, % at 5.96 µM;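 active means inhibition above the primary screen's cutoff, its mean inhibition plus 3 SD, cut at about 35% in these data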;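 further: loss of polarization as inhibitors block binding of rhodamine sulfonate ester activity probe; 0% = GSTO1 with DMSO and 100% = wells lacking GSTO1 enzyme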
PP5 inh confirm = PP5 (human) inhibition, confirmation; AID 2331; Purified PP5, fluorogenic phosphatase substrate, fluorescence; hit rate 22% among 460; inhibition, % at 6.7 µM; shares compounds with PP5 inh; in the data active means inhibition above about 9.5%
PP1 inh counter = PP1 phosphatase inhibition, counter-screen for PP5 inhibitors; shares compounds with PP5 inh; hit rate 4% among 460; AID 2355; PP1 enzyme, fluorescent phosphatase substrate; inhibition, % at 6.7 µM; in the data active means inhibition above about 16%
PP1 inh confirm = human PP1 phosphatase inhibition, confirmation; inhibition, % at 6.7 µM; hit rate 52% among 1,900; shares compounds with PP1 counter; AID 2358; purified PP1alpha, OMFP substrate fluorescence;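 active means mean PP1 inhibition above a set limit taken from the earlier primary screen, cut at about 15% in these data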
PP5 inh counter = counter-screen for PP1 inhibitors: human PP5 phosphatase inhibition. shares compounds with PP1 counter. purified PP5c, OMFP fluorescence. inhibition, % at 6.7 µM. hit rate 4% among 1,900. AID 2360;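 active means mean PP5 inhibition over triplicate wells above about 9.5% taken from the earlier PP1 screen, limit read from the data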
Apaf-1 inh conf2 = confirmation of Apaf-1 inhibitors | shares compounds with Apaf1 inhib | reconstituted apoptosome, caspase-3 DEVD-Rh110 fluorescence | inhibition, % at 20 µM | hit rate 25% among 1,800 | AID 504614;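 active means mean inhibition of at least 40% at 20 µM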;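 further: plate controls were DMSO wells for no effect and DEVD-CHO caspase inhibitor control wells for full effect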
Rh110 quench = interferes with Rh110 fluorescence, flagging false Apaf-1 inhibitors; shares compounds with Apaf1 inhib; Rh110 fluorescence interference, quenched caspase reaction; activation (fluorescence interference), % at 20 µM; 1,800 tested, under 10 active; AID 504615;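 active means signal rise of 40% or more at 20 µM, treated as a fluorescence artifact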
Apaf1 inh interf = shows fluorescence interference in the Apaf-1 inhibitor assay format; shares compounds with Apaf1 inhib; fluorescence interference counterscreen, Apaf-1 assay format; IC50, µM; 460 tested, under 10 active; AID 588538; call rule not given here
TDP2 confirm = confirmation of human TDP2 inhibitors; shares compounds with TDP2 inh; recombinant human TDP2, absorbance read-out; inhibition, % at 12.8 µM; hit rate 22% among 1,100; in the data active means inhibition above about 25%;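 further: 0% = vehicle with enzyme and 100% = no enzyme buffer only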
* hit, by the source's call; . = no result shown; ! = not active in a repeat. An excerpt weighted towards active compounds, which were near 2.1% of everything screened.

SMILES | TDP2 inh | GSTO1 inh | Apaf1 inhib | PP1 counter | PP5 inh | GSTO1 confirm | Apaf-1 inh conf2 | Rh110 quench | others
COc1ccc(Cn2c(N)c(C(=O)NCc3ccco3)c3nc4ccccc4nc32)cc1 | 7 | 24 | 67* | 6 | 11* | . | 20 | 9 | PP5 inh confirm=11*;PP1 inh counter=4
CCCCn1c(N)c(C(=O)OCCOC)c2nc3ccccc3nc21 | 7 | 17 | 24 | -5 | 3 | . | . | .
COc1cc2c(cc1OC)-c1c3c(cc4c1[C@@H](C2)N(C)CC4)OCO3 | 56* | 79* | 98* | 8 | -5 | 70* | . | . | TDP2 confirm=52*
COCCCn1c(N)c(C(=O)NCCC(C)C)c2nc3ccccc3nc21 | 41* | 39* | 91* | 3 | 8 | 64* | 52* | 6 | Apaf1 inh interf=>100;TDP2 confirm=0
O=C(O)c1cc2ccccc2n1C1CCN(Cc2ccccc2)CC1 | 5 | . | . | . | . | . | . | .
O=C(NC1CCCCC1)Oc1cc2oc(=O)sc2cc1Cl | 29* | 55* | 10 | -3 | -1 | 13 | . | . | TDP2 confirm=12
O=[N+]([O-])c1ccccc1-c1cc(-c2ccccc2)cc(-c2ccccc2)[n+]1Cc1ccccc1Cl | -1 | 2 | 53* | 5 | -5 | . | 20 | 9
N#Cc1ccc(NC(=S)N2Cc3ccc(Br)cc3-n3nncc3C2)cc1 | 2 | . | . | . | . | . | . | .
CN1CCC2(CC1)C(C#N)=C(N)NC(S)=C2C#N | 30*! | -16 | 16 | 4 | -1 | . | . | .
CCCCOCCCn1c(N)c(C(=O)OCCOC)c2nc3ccccc3nc21 | -1 | 38* | 66* | -1 | 6 | 35* | 2 | 12
CCOC(=O)CNC(=O)N1Cc2cc(Br)ccc2-n2nncc2C1 | -1 | . | . | . | . | . | . | .
CC(Cc1ccccc1)NC(=O)/C=C/c1ccc(Cl)cc1 (centres undefined) | 5 | -1 | 5 | 1 | 2 | . | . | .
CO[C@H]([C@H](C)/C=C/N(C)C=O)[C@@H](C)C(=O)CC[C@H](C)[C@H](O)[C@H](C)[C@H]1OC(=O)/C=C/C(C)=C/[C@H](O)[C@H](OC)C[C@@H]2C=CC[C@@H](C[C@H](OC)[C@@H](CO)[C@@H](OC)C[C@@H](OC)[C@@H]1C)O2 | -9 | . | . | . | . | . | . | .
CC12CCC(=O)CC1CCC1C2C(=O)CC2(C)C1CCC2(C)O (centres undefined) | 4 | . | . | . | . | . | . | .
CCCCn1c(=O)c(C(=O)NCc2ccccc2OC)c(O)c2ccccc21 | -4 | 7 | 8 | 1 | -2 | . | . | .
Nc1c(C(=O)NCCCc2ccccc2)c2nc3ccccc3nc2n1Cc1cccs1 | 60* | 58* | 84* | -1 | 8 | -1 | 35 | 10 | TDP2 confirm=2
O=P(O)(O)CN1CCNCCN(CP(=O)(O)O)CCNCC1 | -4 | . | . | . | . | . | . | .
O=C(CNC(=O)OCc1ccccc1)NC(Cc1ccccc1)P(=O)(Oc1ccccc1)Oc1ccccc1 (centres undefined) | 5 | . | . | . | . | . | . | .
CCOc1ccc(-n2c(O)c(C=Nc3ccc(N(CC)CC)cc3)c(=O)[nH]c2=O)cc1 | 13 | 4 | 13 | -3 | 2 | . | . | .
CCCCn1c(NC(=O)c2ccco2)c(C(=O)OCC)c2nc3ccccc3nc21 | 79* | 87* | 83* | 5 | 9.6* | 87* | 80* | 1 | PP5 inh confirm=37*;PP1 inh counter=8;Apaf1 inh interf=>100;TDP2 confirm=76*
COc1cc2c(cc1OC)-c1c(OC)c(OC)cc3c1C(C2)N(C)CC3 (centres undefined) | 52* | 70* | 95* | 0 | 6 | 78* | . | . | TDP2 confirm=60*
CN(C)[C@@H]1C(=O)C(C(N)=O)=C(O)[C@@]2(O)C(=O)C3=C(O)c4c(O)cccc4[C@@](C)(O)[C@H]3[C@H](O)[C@@H]12 | 12 | 61* | 3 | 44* | 2 | 69* | . | . | PP1 inh confirm=20*;PP5 inh counter=-1
COP(=O)(C(=O)Nc1ccccc1)C(CC(C)C)NC(=O)OCc1ccccc1 (centres undefined) | 10 | . | . | . | . | . | . | .
CC(C)OC(=O)c1c(N)n(CC2CCCO2)c2nc3ccccc3nc12 (centres undefined) | 4 | 45* | 81* | 4 | 1 | 5 | 11 | 5
CCCCCn1c(N)c(C(=O)NCc2cccs2)c2nc3ccccc3nc21 | -10 | 60* | 70* | 4 | 5 | 5 | 41* | 8 | Apaf1 inh interf=>100
SMILES | TDP2 inh | GSTO1 inh | Apaf1 inhib | PP1 counter | PP5 inh | GSTO1 confirm | Apaf-1 inh conf2 | Rh110 quench | others
COC(=O)C(O)(c1c(C)[nH]n(-c2ccccc2)c1=O)C(F)(F)F (centres undefined) | 27* | 50* | 79* | -1 | 4 | 52* | 52* | -7 | Apaf1 inh interf=>100;TDP2 confirm=44*
Cc1ccc2nc(-c3ccc(CN4CCC(n5nnc6ccccc65)CC4)cc3)c(-c3ccccc3)nc2c1 | -4 | . | . | . | . | . | . | .
NCCc1cc(O)c(O)cc1O | 8 | . | . | . | . | . | . | .
CN1C(=O)CCS(=O)(=O)C1c1ccc(Cl)cc1 (centres undefined) | -1 | . | . | . | . | . | . | .
COc1cc(C=C2C(=O)NC(=O)NC2=O)ccc1OCc1ccc([N+](=O)[O-])cc1 | 5 | . | . | . | . | . | . | .
CCOc1ccc2oc(C(=O)NN3C(C)CCCC3C)c(C)c2c1 (centres undefined) | 2 | -5 | -9 | -1 | 0 | . | . | .
COc1cc2c(cc1O)C[C@H]1NCCc3cc4c(c-2c31)OCO4 | -10 | 55* | 71* | 4 | 3 | 21 | 36 | 1
